These results are taken from ChEMBL document CHEMBL4673298, “Exploration of Structure-Activity Relationship of Aromatic Aldehydes Bearing Pyridinylmethoxy-Methyl Esters as Novel Antisickling Agents” (J Med Chem, 2020).

The species named for series [1] is Homo sapiens. Nature of the series: Binding affinity to Hemoglobin in normal human whole blood assessed as increase in Hb affinity for oxygen at 2 mM by oxygen equilibrium curve study. The format is tissue-based. The procedure, abridged: (§1)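 Normal human whole blood, hematocrit 30%, incubated with or without compound in DMSO (0.5, 1.0 or 2.0 mM; 2 mM for the time course) at 37 °C. The blood is tonometered about 7 min at 37 °C against gas with 0.804, 2.935 and 5.528% O2 (6, 20, 40 mmHg). sO2 and pO2 are read on a blood gas analyzer. ΔP50% is taken relative to no compound. Time course sampled at 1, 2, 4, 8, 12, 24 h.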

The species named for series [2] is Homo sapiens. Kind of series: Binding affinity to Hemoglobin in normal human whole blood assessed as increase in Hb affinity for oxygen incubated for 1.5 hrs by oxygen equilibrium curve study. The format is tissue-based. In outline: as §1
In series [3] the test system is Red blood cell. Kind of series: Binding affinity to Hemoglobin in sickle cell RBCs from blood isolated from patient with homozygous SS assessed as increase in hemoglobin modification at 2 mM under hypoxic conditions incubated for 2 hrs […]. Conditions: Homo sapiens. The format is tissue-based. The procedure, abridged: (§2)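 SS blood, hematocrit 20%, incubated under air with compound (0.5, 1, 2 mM) at 37 °C for 1 h, then hypoxic (2.5% O2/97.5% N2) at 37 °C for 2 h. Cells are washed and hemolyzed. Lysate is run on weak cation-exchange HPLC to quantify Hb adduct (modified Hb). Three biological replicates, mean ± SD.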

Series [4] concerns Red blood cell. Kind of series: Binding affinity to Hemoglobin in sickle cell RBCs from blood isolated from patient with homozygous SS assessed as increase in Hb affinity shift for oxygen at 2 mM under hypoxic conditions incubated for 2 hrs by oxygen equilibrium curve study. In kind it is tissue-based. Conditions: Homo sapiens. In outline: (§3)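 SS blood, hematocrit 20%, incubated under air with compound (0.5, 1, 2 mM) at 37 °C for 1 h, then hypoxic (2.5% O2/97.5% N2) at 37 °C for 2 h. Cells are washed in PBS and hemolyzed hypotonically. Lysate in 0.1 M potassium phosphate pH 7.0 is run by Hemox analysis for P50. ΔP50 is given as percent of DMSO control. Three biological replicates, mean ± SD.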

Series [5] has as its system Red blood cell. Kind of series: Binding affinity to Hemoglobin in sickle cell RBCs from blood isolated from patient with homozygous SS assessed as increase in hemoglobin modification at 1 mM under hypoxic conditions incubated for 2 hrs […]. The format is tissue-based. The settings on record: Homo sapiens. The procedure, abridged:
as §2

Series [6] in a line: Inhibition of sickling in sickle cell RBCs from blood isolated from patient with homozygous SS at 1 mM under hypoxic conditions incubated for 2 hrs. The settings on record: Homo sapiens, Erythrocyte. In kind it is functional. In outline: (§4)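 SS blood, hematocrit 20%, preincubated under air with compound (0.5, 1, 2 mM) for 1 h at 37 °C, then 2 h hypoxia (2.5% O2/97.5% N2) at 37 °C. Aliquots are fixed in 2% glutaraldehyde without air exposure. Cell morphology is scored from bright-field images at 40×. Three biological replicates, mean ± SD.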

The subject of series [7] is Red blood cell. Kind of series: Binding affinity to Hemoglobin in sickle cell RBCs from blood isolated from patient with homozygous SS assessed as increase in hemoglobin modification at 0.5 mM under hypoxic conditions incubated for 2 hrs […]. Conditions: Homo sapiens. The format is tissue-based. In outline: as §2
For series [8], the system named is Red blood cell. Kind of series: Binding affinity to Hemoglobin in sickle cell RBCs from blood isolated from patient with homozygous SS assessed as increase in Hb affinity shift for oxygen at 0.5 mM under hypoxic conditions incubated for 2 hrs by oxygen equilibrium curve study. The format is tissue-based. The settings on record: Homo sapiens. The procedure, abridged: as §3

Series [9] concerns Red blood cell. Kind of series: Binding affinity to Hemoglobin in sickle cell RBCs from blood isolated from patient with homozygous SS assessed as increase in hemoglobin modification under hypoxic conditions incubated for 2 hrs […]. In kind it is tissue-based. The settings on record: Homo sapiens. The procedure, abridged: as §2
Series [10] can be described thus: Inhibition of sickling in sickle cell RBCs from blood isolated from patient with homozygous SS at 0.5 mM under hypoxic conditions incubated for 2 hrs. In kind it is functional. The settings on record: Homo sapiens, Erythrocyte. The procedure, abridged: as §4
Series [11] has as its system Erythrocyte. Kind of series: Inhibition of sickling in sickle cell RBCs from blood isolated from patient with homozygous SS under hypoxic conditions incubated for 2 hrs. In kind it is functional, tissue-based. Conditions: Homo sapiens. In outline: as §4
Series [12] in a line: Inhibition of sickling in sickle cell RBCs from blood isolated from patient with homozygous SS at 2 mM under hypoxic conditions incubated for 2 hrs. In kind it is functional. Conditions: Homo sapiens, Erythrocyte. In outline:
as §4

Series [13] deals with Red blood cell. Kind of series: Binding affinity to Hemoglobin in sickle cell RBCs from blood isolated from patient with homozygous SS assessed as increase in Hb affinity shift for oxygen at 1 mM under hypoxic conditions incubated for 2 hrs by oxygen equilibrium curve study. The format is tissue-based. The settings on record: Homo sapiens. In outline:
as §3

Series [14] deals with Red blood cell. Nature of the series: Binding affinity to Hemoglobin in sickle cell RBCs from blood isolated from patient with homozygous SS assessed as increase in Hb affinity for oxygen under hypoxic conditions incubated for 2 hrs by oxygen equilibrium curve study. The format is tissue-based. The settings on record: Homo sapiens. In outline:
as §3

Series [15] in a line: Stability in human whole blood assessed as parent compound level at 0.5 mM incubated for 24 hrs by reversed-phase HPLC analysis. In kind it is ADME, tissue-based. The settings on record: read-out: Stabilty. In outline:
(§5)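 Normal whole blood, hematocrit 30%, incubated with or without compound at 0.5 or 1 mM at 37 °C. Aliquots taken at 0, 4, 8, 24 h are deproteinized with 0.1 M formic acid in acetonitrile at 60–65 °C for 30 min, centrifuged and filtered. Reversed-phase C18 HPLC uses a 0.1% formic acid water/acetonitrile gradient, detection at 261 nm. Parent and carboxylic acid analogue are quantified; the acid serves as reference.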

The nature of series [16]: Induction of in-vivo modification of intracellular hemoglobin in C57BL/6 mouse at 150 mg/kg, ip dosed as single administration measured after 6 hrs by cation-exchange HPLC analysis.
Series [17] in a line: Drug metabolism in human whole blood assessed as carboxylic acid analogue formation at 0.5 to 1 mM incubated up to 24 hrs by reversed-phase HPLC analysis. In kind it is ADME, tissue-based. Conditions: 1000 µM, dose 0.5-1 mM. In outline: as §5
Series [18] is described as follows: Stability in human whole blood assessed as parent compound level at 1 mM incubated for 24 hrs by reversed-phase HPLC analysis. The format is ADME, tissue-based. The settings on record: read-out: Stabilty. The procedure, abridged: as §5
Series [19] relates to Mus musculus. Nature of the series: Induction of in-vivo hemoglobin-O2 affinity shifts in C57BL/6 mouse at 150 mg/kg, ip dosed as single administration measured after 3 to 6 hrs by oxygen equilibrium curve study. In kind it is functional, organism-based. The settings on record: time 3-6 hrs, TDE = time-dependent effect. In outline:
(§6)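 C57BL/6 mice (3 male, 3 female) receive a single intraperitoneal dose of 150 mg/kg. Blood is drawn by submandibular bleeding before dosing and at 1, 3 and 6 h, then hemolyzed. Hb modification and Hb-O2 affinity shift are measured; n = 6.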

In series [20] the test system is Mus musculus. Nature of the series: Induction of in-vivo modification of intracellular hemoglobin in C57BL/6 mouse at 150 mg/kg, ip dosed as single administration measured after 1 to 6 hrs by cation-exchange HPLC analysis. The format is functional, organism-based. The settings on record: time 1-6 hrs, TDE = time-dependent effect. In outline:
as §6

A short description of series [21]: Induction of in-vivo hemoglobin-O2 affinity shifts in C57BL/6 mouse at 150 mg/kg, ip dosed as single administration measured after 6 hrs by oxygen equilibrium curve study. The format is functional. In outline: as §6
The species entered for series [22] is Homo sapiens. Nature of the series: Binding affinity to Hemoglobin in normal human whole blood assessed as increase in Hb affinity for oxygen at 2 mM incubated for 1 to 24 hrs by oxygen equilibrium curve study. The settings on record: time 1-24 hrs. The format is tissue-based. The procedure, abridged: as §1
The species entered for series [23] is Homo sapiens. Nature of the series: Binding affinity to Hemoglobin in normal human whole blood assessed as increase in Hb affinity for oxygen at 2 mM incubated for 24 hrs by oxygen equilibrium curve study. The format is tissue-based. In outline: as §1

Activity calls are given as the source filed them. No cut-off for these calls is given here.

The inhibition is the percentage by which the read-out fell short of the control. Consider `COC(=O)c1ncccc1COc1ccc(OC)cc1C=O`, for which the outcome in [1] and in series [2] was inactive. Also, the Activity in series [3] was 79.2%; in [4], 25.4%; in series [5], 62.3%; in series [7] it was 30.2%; in series [8], 4.4%; in series [9], “Dose-dependent effect”. The Activity in series [13] is 13.9%; in series [14] it was “Dose-dependent effect”. The same compound gave an inhibition at 1000 µM in series [6] of 97.7%. Moreover, the inhibition at 500 µM in series [10] came out at 37.6%. In addition, the inhibition result in series [11] was “Dose-dependent effect”. Moreover, in [12], the inhibition at 2000 µM worked out at 99.1%.

For the compound `COC(=O)c1cccnc1COc1cccc(O)c1C=O`, the remaining at 24 h, 500 µM in series [15] turned out to be 81%. For the same compound, the Activity entry in series [1] (TDE = time-dependent effect) is “Tde”; in [2], “Dose-dependent effect”; in series [3], 90.8%; in series [4], 39.6%; in series [5] it was 64.4%; in series [7], 46%. In addition, the Activity in [8] is 12.2%; in [9] it was “Dose-dependent effect”; in [16], 16.9%; in [19], “Tde”; in series [20], “Tde”; in series [13], 18.8%. Besides, the Activity entry in [14] is “Dose-dependent effect”; in series [21], 14.5%. For the same compound, in series [6], the inhibition at 1000 µM amounted to 70.6%. In series [10], testing at 500 µM gave an inhibition of 43.3%. Moreover, the inhibition result in series [11] was “Dose-dependent effect”. Further, in [17], the Drug metabolism entry is listed as “Metabolite_Detected”. Besides, in series [18], the remaining at 24 h, 1000 µM was 78%. The compound also gave an inhibition at 2000 µM in series [12] of 98.8%.

Take `COC(=O)c1ccc(COc2ccc(OC)cc2C=O)cn1`: the Activity result in series [1] (TDE = time-dependent effect) is “Tde”; in series [2] it was “Dose-dependent effect”; in series [3], 81.3%; in [4] it was 32.3%; in series [5], 64%; in [7] it was 36.1%. The Activity was 9.9% in [8], “Dose-dependent effect” in [9], 19.5% in series [13] and “Dose-dependent effect” in series [14]. This compound displayed an inhibition at 1000 µM in [6] of 81.6%. Further, at 500 µM the inhibition in series [10] was 29.1%. Also, the inhibition entry in series [11] is “Dose-dependent effect”. Also, in series [12], the inhibition at 2000 µM is 96.5%.

For `COc1cc(C=O)ccc1O`, in [22], the Activity is 21%.

Consider `COC(=O)c1ccc(COc2cccc(O)c2C=O)cn1`, for which the Activity entry was “Tde” in series [1] (TDE = time-dependent effect); “Dose-dependent effect” in series [2]; 100% in [3]; 60.1% in series [4]; 92.5% in [5]; 47.8% in series [7]. The Activity in series [8] was 16.3%; in series [9], “Dose-dependent effect”; in series [13], 44.2%; in series [14] it was “Dose-dependent effect”. Also, the inhibition at 1000 µM in series [6] came out at 90.7%. The compound also showed an inhibition at 500 µM in series [10] of 39.5%. In [11], the inhibition result was “Dose-dependent effect”. For the same compound, the inhibition at 2000 µM in [12] was 98.9%.

With `COc1ccc(OCc2cccc(CO)n2)c(C=O)c1`, the Activity in series [3] is 80%; in series [5], 60%; in series [9] it was “Dose-dependent effect”; in series [16], 1.5%; in [19], “Tde”; in [20], “Tde”. The Activity entry in series [14] is “Dose-dependent effect”; in series [21] it was 1%. Further, at 1000 µM the inhibition in series [6] was 47%. In [10], this compound showed an inhibition at 500 µM of 26%. For the same compound, the inhibition result in [11] is “Dose-dependent effect”. The inhibition at 2000 µM in series [12] was over 90%.

For the compound `COC(=O)c1ccnc(COc2ccc(OC)cc2C=O)c1`, the outcome in series [23] was Active. Moreover, the Activity result in series [9] and in series [14] was “Dose-dependent effect” in each case. Further, the inhibition entry in series [11] is “Dose-dependent effect”. Besides, the inhibition at 2000 µM in series [12] is over 90%.

As to `COC(=O)c1cccc(COc2cccc(O)c2C=O)n1`, the remaining at 24 h, 500 µM in series [15] is 89%. Also, the outcome in series [1] and in [2] was inactive. For the same compound, the Activity is 100% in series [3]; 48.6% in series [4]; 81.1% in series [5]; 29.2% in [7]; 5.4% in series [8]; “Dose-dependent effect” in series [9]. Moreover, the Activity in [16] is 9.6%; in [19], “Tde”; in [20] it was “Tde”; in series [13] it was 29.2%; in series [14] it was “Dose-dependent effect”; in series [21] it was 5.5%. The inhibition at 1000 µM in [6] is 54.2%. In series [10], this compound had an inhibition at 500 µM of 7.6%. Further, in series [11], the inhibition result is “Dose-dependent effect”. In addition, the Drug metabolism entry in series [17] is “Metabolite_Detected”. Also, the remaining at 24 h, 1000 µM in [18] is 83%. The compound further showed an inhibition at 2000 µM in [12] of 93.2%.
